Rad51 HR inh: human RAD51 strand exchange inhibitors, primary screen, biochemical, fluorescence. DNA repair protein RAD51 homolog 1 (Homo sapiens), Q06609. hRad51 DNA strand exchange, fluorescence dequenching. inhibition, % at 10 µM. hit rate 0.085% among 200,000. AID 1385, 2008;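 active = inhibition above 40% at the single screening dose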;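 also: 0% = DMSO control wells and 100% = blanks with heterologous ssDNA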
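Read-out basis: percent inhibition relative to plate controls and blanks / Assay system: human Rad51 nucleoprotein filaments preassembled on unlabelled ssDNA / Timing: filaments 15 min 37 °C, then compound 30 min / Control set: per-plate controls and blanks / Technique: fluorescence dequenching at 485/520 nm / Compound: 10 µM final, single point / Also added: Fluorescein- and BHQ1-tagged 47-mer duplex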
Lmaj promast: Leishmania major promastigote growth inhibition, primary screen; Leishmania major promastigotes, resazurin fluorescence viability; inhibition, % at 10 µM; hit rate 9% among 200,000; AID 1063, 2008; in the data active = inhibition above about 50%;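 also: promastigotes grown with compound for 44 hours at 28 °C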
PMI act: activators of human PMI, primary screen, biochemical, fluorescence intensity, near-Km mannose 6-phosphate. hit rate 0.005% among 190,000. activation factor at 20 µM. Mannose-6-phosphate isomerase (Homo sapiens), P34949. purified human PMI, coupled resazurin fluorescence, 20 min; stronger effect = higher value; 1 = vehicle control, 0 substrate-free wells;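 active = activation factor of 2 or more at 20 µM, relative to plate controls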
Target sequence (P34949 whole entry, looked up): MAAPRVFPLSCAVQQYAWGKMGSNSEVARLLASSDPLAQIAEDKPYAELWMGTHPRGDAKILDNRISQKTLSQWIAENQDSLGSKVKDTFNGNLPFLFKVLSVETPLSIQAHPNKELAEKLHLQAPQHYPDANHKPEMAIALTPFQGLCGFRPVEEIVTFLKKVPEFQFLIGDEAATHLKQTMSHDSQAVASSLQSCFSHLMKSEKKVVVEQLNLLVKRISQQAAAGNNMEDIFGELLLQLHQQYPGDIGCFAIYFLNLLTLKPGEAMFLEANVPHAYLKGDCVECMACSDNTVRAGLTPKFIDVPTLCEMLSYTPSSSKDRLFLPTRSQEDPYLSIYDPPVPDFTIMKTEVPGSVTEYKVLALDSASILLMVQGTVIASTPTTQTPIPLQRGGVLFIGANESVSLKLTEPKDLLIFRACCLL
m-calpain inh: inhibitors of pig calpain II, primary screen, biochemical, fluorogenic peptide substrate, 1536-well; hit rate 0.37% among 220,000; inhibition, % at 16 µM; purified calpain II, 30 min;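 active = inhibition above about 50%, limit read from the data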
PMI act hi M6P: human PMI activators, high substrate, primary screen, biochemical, fluorescence intensity, near-saturating mannose 6-phosphate; Mannose-6-phosphate isomerase (Homo sapiens), P34949; coupled PMI enzyme assay, resazurin fluorescence, 20 min; stronger effect = higher value; 1 = untreated enzyme, 0 = substrate-free blank; activation factor at 20 µM; hit rate 0.34% among 190,000;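 active = activation factor of 2 or more at 20 µM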
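Test system: human PMI in coupled enzyme assay; Input: PMI at 15 ng/mL final; Medium: HEPES buffer, pH 7.4; Schedule: 20 min incubation at room temperature; Technique: resorufin fluorescence at Ex 544/Em 590 nm; Compound: 20 µM single dose; Probe or stimulus: Near-saturating mannose-6-phosphate, 1.0 mM.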
WT yeast gro inh: growth inhibition of WT strain, primary screen, mitochondrial fusion inhibitor project, WT and mutant strains, chemical genetic | mitochondrial fusion phenotypic screen | inhibition, % at 10 µM | hit rate 2.1% among 190,000 | AID 1362, 2008; in the data active = inhibition above about 58%; tested in S. cerevisiae
Active calls of the source: *. The list is not random: actives were taken first. Their share in the collection is about 9.8%.

How did O=C(NNC(=S)NCCc1ccccc1)c1ccc(Br)s1 do in these assays?
Rad51 HR inh: 9; Lmaj promast: 0; PMI act: 1.1; m-calpain inh: -11; PMI act hi M6P: 1; WT yeast gro inh: 3

How did COC(=O)c1cc(C(=O)OC)cc(-n2c(C)cc(C(=O)COC(=O)CNS(=O)(=O)c3ccc(C)cc3)c2C)c1 do in these assays?
Rad51 HR inh: 7; Lmaj promast: 90*; PMI act: 0.9; m-calpain inh: -26; PMI act hi M6P: 0.9; WT yeast gro inh: -4

What do the screens show for `CN(Cc1cn(C)nc1-c1ccc(Oc2ccccc2)cc1)CC1COCCO1` (stereo not drawn)?
Rad51 HR inh: 28; Lmaj promast: 85*; PMI act: 0.9; m-calpain inh: 20; PMI act hi M6P: 1.1; WT yeast gro inh: 9

Results for Cc1ccc(C(=O)NS(=O)(=O)c2ccc(N=NN(C)C)cc2)cc1 ?
Rad51 HR inh: -58; Lmaj promast: -5; PMI act: 1.6; m-calpain inh: -9; PMI act hi M6P: 2*; WT yeast gro inh: 1

What do the screens show for `Cc1cc(C)nc(N/C(=N\S(=O)(=O)Cc2ccccc2)Nc2ccc(F)c(Cl)c2)n1`?
Rad51 HR inh: 9; Lmaj promast: -10; PMI act: 0.9; m-calpain inh: 9; PMI act hi M6P: 1; WT yeast gro inh: 5

What do the screens show for `CCO[C@@H]1OC(C(=O)NCc2ccccc2)=C[C@H](C2CC2)[C@H]1CCCO`?
Rad51 HR inh: -3; Lmaj promast: 0; PMI act: 1; m-calpain inh: 12; PMI act hi M6P: 1.1; WT yeast gro inh: -13

How did O=C(O)CSc1cccc[n+]1[O-] do in these assays?
Rad51 HR inh: -11; Lmaj promast: -2; PMI act: 1; m-calpain inh: -1; PMI act hi M6P: 1; WT yeast gro inh: -8

How did CCCCCCC(=O)Nc1nc(C)c(-c2csc(Nc3cc(OC)ccc3OC)n2)s1 do in these assays?
Rad51 HR inh: -3; Lmaj promast: 71*; PMI act: 1.1; m-calpain inh: -46; PMI act hi M6P: 1.1; WT yeast gro inh: 11

Results for COc1ccc(C)cc1N(CC(=O)N/N=C/c1ccccc1C(=O)O)S(=O)(=O)c1ccccc1 ?
Rad51 HR inh: -3; Lmaj promast: -9; PMI act: 1; m-calpain inh: -26; PMI act hi M6P: 1.1; WT yeast gro inh: -1

Results for COc1cc(NC(=O)C23CC4CC(C2)CC(n2cnc([N+](=O)[O-])n2)(C4)C3)cc(OC)c1 ?
Rad51 HR inh: 0; Lmaj promast: 76*; PMI act: 0.9; m-calpain inh: -3; PMI act hi M6P: 0.7; WT yeast gro inh: 1

How did COc1cccc(C(C(=O)NC(C)(C)C)N(Cc2ccco2)C(=O)CCC(=O)Nc2cc(C)on2)c1OC (stereo not drawn) do in these assays?
Lmaj promast: -6; PMI act: 0.9; m-calpain inh: 35; PMI act hi M6P: 0.9; WT yeast gro inh: 18

How did N=c1c2c(-c3ccccc3)c(-c3ccccc3)oc2ncn1CCCN1CCOCC1 do in these assays?
Rad51 HR inh: -7; Lmaj promast: 87*; PMI act: 1; m-calpain inh: -64; PMI act hi M6P: 1.1; WT yeast gro inh: 11

Results for CCOC(=O)C1(Cc2cccc(F)c2)CCN(Cc2cn(CC)nc2C)CC1 ?
Lmaj promast: 71*; PMI act: 0.9; m-calpain inh: 29; PMI act hi M6P: 1; WT yeast gro inh: 4

How did CCOC(=O)C1=NN(C(=O)COc2ccccc2)C(O)(c2ccc(Br)cc2)C1 (stereo not drawn) do in these assays?
Rad51 HR inh: -101; Lmaj promast: -4; PMI act: 0.9; m-calpain inh: 28; PMI act hi M6P: 0.9; WT yeast gro inh: -3

What do the screens show for `O=C1CC(c2ccccc2)CC2=C1CN(C1CCCCC1)CN2` (stereo not drawn)?
Rad51 HR inh: -4; Lmaj promast: 82*; PMI act: 0.9; m-calpain inh: -7; PMI act hi M6P: 1; WT yeast gro inh: -4

Results for CCC(C)N(CC(=O)Nc1cccc(C)c1C)C(=O)CCl (stereo not drawn) ?
Rad51 HR inh: 0; Lmaj promast: 64*; PMI act: 1.2; m-calpain inh: 40; PMI act hi M6P: 1.1; WT yeast gro inh: 12

How did Cc1ccc(-c2noc(CN(C(=O)CCCN3C(=O)c4ccccc4C3=O)C(C)C)n2)cc1 do in these assays?
Rad51 HR inh: -6; Lmaj promast: 24

Results for COc1ccc2c(c1)/C(=N/OC(=O)c1cccs1)CCC2 ?
Rad51 HR inh: -6; Lmaj promast: 4; PMI act: 1; m-calpain inh: 35; PMI act hi M6P: 1; WT yeast gro inh: 71*

Results for CCN(CCCNC(=O)CCc1nc(-c2ccc(C)cc2)no1)c1cccc(C)c1 ?
Rad51 HR inh: 7; Lmaj promast: -2; PMI act: 0.8; m-calpain inh: 11; PMI act hi M6P: 0.8; WT yeast gro inh: 64*

How did O=C1c2c([N+](=O)[O-])cc([N+](=O)[O-])cc2S(=O)N1Cc1ccccc1 (stereo not drawn) do in these assays?
Rad51 HR inh: 16; Lmaj promast: -11; PMI act: 0.8; m-calpain inh: -13; PMI act hi M6P: 1.5; WT yeast gro inh: -19

How did O=C1CC2(CCCCCC2)Oc2ccc(Cl)cc21 do in these assays?
Rad51 HR inh: -7

Results for CCCCn1c(=N)n(CC(O)COc2ccc(C)cc2)c2ccccc21 (stereo not drawn) ?
Rad51 HR inh: -3; Lmaj promast: 101*; PMI act: 0.9; m-calpain inh: -9; PMI act hi M6P: 0.9; WT yeast gro inh: 13

What do the screens show for `O=C(c1cc2cc(Br)ccc2o1)N1CCCC1`?
Rad51 HR inh: -9; Lmaj promast: -1; PMI act: 0.9; m-calpain inh: 3; PMI act hi M6P: 0.9; WT yeast gro inh: 15

How did CCOC(=O)Cc1c(C)nc2c(-c3ccc(Cl)cc3)c(C)[nH]n2c1=O do in these assays?
Rad51 HR inh: 3; Lmaj promast: 95*; PMI act: 1; m-calpain inh: -159; PMI act hi M6P: 0.9; WT yeast gro inh: 7

Results for O=C(Nc1ccccc1)NC1CCCCC1 ?
Rad51 HR inh: 2; Lmaj promast: 2; PMI act: 1; m-calpain inh: -1; PMI act hi M6P: 1; WT yeast gro inh: 4

What do the screens show for `Cn1c(=O)oc2cc(S(=O)(=O)NCCC(=O)Nc3ccc4c(c3)OCCO4)ccc21`?
Rad51 HR inh: 6; Lmaj promast: -7; PMI act: 0.9; m-calpain inh: -18; PMI act hi M6P: 0.9; WT yeast gro inh: -8

How did COc1ccc(C2CC(=O)C3=C(C2)Nc2ncnn2C3c2ccccc2C)cc1 (stereo not drawn) do in these assays?
Rad51 HR inh: -2; Lmaj promast: 100*; PMI act: 1; m-calpain inh: -10; PMI act hi M6P: 1; WT yeast gro inh: 10

Screening data: PubChem BioAssay, several laboratories
